Laboratory results: ChEMBL document CHEMBL2331369, “Transport by OATP1B1 and OATP1B3 enhances the cytotoxicity of epigallocatechin 3-O-gallate and several quercetin derivatives” (J Nat Prod, 2013)
Active and inactive are the calls of the source. The rule behind the calls is not given here.

Legend:
CHO [1] = assay: Cytotoxicity against wild type CHO cells after 48 hrs by […] CellTiter-Glo assay; assay type: cell-based, Cricetulus griseus; conditions: for Activity: chinese hamster, cho; for IC50: Cricetulus griseus, CHO
Summary of the method: (§1)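 Seeded at 1600 cells/well, 24 h culture, then 5 mM sodium butyrate induction for 24 h. Cells then exposed to a range of compound concentrations for 48 h in medium with 10% FBS. CellTiter-Glo readout, expressed as percent of DMSO control. IC50 from at least three independent experiments, mean ± SEM.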

CHO [2] = assay: Cell cycle arrest in CHO cells expressing OATP1B3 haplotype 1 assessed as accumulation at G0/G1 phase at 10 uM after 48 hrs using propidium iodide staining by flow cytometry; conditions: Cricetulus griseus
CHO [3] = assay: Inhibition of OATP1B3 haplotype 1 (unknown origin) expressed in CHO cells assessed as reduction of [3H]estrone-3-sulfate at 50 uM after 20 seconds; assay type: cell-based; conditions: Homo sapiens
Summary of the method: (§2)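 Uptake in stably transfected CHO cells grown with 10% FBS. Test compound at 50 μM with 1% DMSO as control. Substrates 0.1 μM E3S or E17βG for 20 s, or 0.5 μM DHEAS for 5 min, all at 37 °C. Net OATP uptake is taken as the wild-type CHO signal subtracted. Values are percent of DMSO control, mean ± SEM of one representative of three experiments.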

CHO [4] = assay: Inhibition of OATP1B3 haplotype 1 (unknown origin) expressed in CHO cells assessed as reduction of [3H]dehydroepiandrosterone sulfate at 50 uM after 5 mins; assay type: cell-based; conditions: Homo sapiens; summary of the method: as §2
CHO [5] = assay: Cytotoxicity against CHO cells expressing OATP1B3 haplotype 1 after 48 hrs by […] CellTiter-Glo assay; assay type: functional, cell-based; conditions: Cricetulus griseus; summary of the method: as §1
CHO [6] = assay: Inhibition of OATP1B1*1b (unknown origin) expressed in CHO cells assessed as reduction of [3H]estrone-3-sulfate at 50 uM after 20 seconds; assay type: cell-based; conditions: Homo sapiens; summary of the method: as §2
CHO [7] = assay: Induction of apoptosis in CHO cells expressing OATP1B3 haplotype 1 at 10 uM after 48 hrs using propidium iodide and FITC Annexin V staining by flow cytometry; assay type: functional, Cricetulus griseus
Summary of the method: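 Seeded at 90 000 cells/well for 24 h, then 5 mM sodium butyrate for 24 h, then 10 μM compound for 48 h. Medium and washes pooled with trypsinized cells, spun at 300g for 5 min. Stained with FITC Annexin V plus 4 μg/mL propidium iodide for 20 min in the dark, then flow cytometry. DMSO control; three independent experiments averaged.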

CHO [8] = assay: Inhibition of OATP1B1*1b (unknown origin) expressed in CHO cells assessed as reduction of [3H]estradiol 17beta-glucuronide at 50 uM after 20 seconds; assay type: cell-based; conditions: Homo sapiens; summary of the method: as §2
CHO [9] = assay: Inhibition of OATP1B1*1b (unknown origin) expressed in CHO cells assessed as reduction of [3H]dehydroepiandrosterone sulfate at 50 uM after 5 mins; assay type: cell-based; conditions: Homo sapiens; summary of the method: as §2
CHO [10] = assay: Cytotoxicity against CHO cells expressing OATP1B1*1b after 48 hrs by […] CellTiter-Glo assay; assay type: functional, cell-based; conditions: Cricetulus griseus; summary of the method: as §1
CHO [11] = assay: Inhibition of OATP1B3 haplotype 1 (unknown origin) expressed in CHO cells assessed as reduction of [3H]estradiol 17beta-glucuronide at 50 uM after 20 seconds; assay type: cell-based; conditions: Homo sapiens; summary of the method: as §2
CHO [12] = assay: Activation of OATP1B3 haplotype 1 (unknown origin) expressed in CHO cells assessed as increase at 50 uM after relative to control; conditions: Homo sapiens
Plasma = assay: Plasma concentration in human at 1600 mg; assay type: ADME, cell-free
Albumin [13] = biological target: T1, Albumin (Homo sapiens, UniProt P02768); assay: Binding affinity to human serum albumin at 1 uM; assay type: ADME; conditions: isolated protein
Albumin [14] = biological target: T1, Albumin; assay: Binding affinity to human serum albumin at 10 uM; assay type: ADME; conditions: isolated protein
CHO [15] = assay: Cell cycle arrest in CHO cells expressing OATP1B3 haplotype 1 assessed as accumulation at G0/G1 phase at 1 uM after 48 hrs using propidium iodide and FITC Annexin V staining by flow cytometry; assay type: functional, cell-based; conditions: Cricetulus griseus
Summary of the method: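 Cells plated at 90 000/well for 24 h, held 36 h serum-free to synchronize in G0, induced 24 h with 5 mM sodium butyrate, then compound for 48 h. Fixed in 70% ice-cold ethanol at 4 °C overnight, then 40 min in PBS with 25 μg/mL RNase and 12.5 μg/mL propidium iodide. DNA content by flow cytometry; two independent experiments averaged.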

CHO [16] = assay: Cytotoxicity against CHO cells expressing OATP1B3 haplotype 1 after 48 hrs by […] CellTiter-Glo assay relative to wild type CHO cells; assay type: functional, Cricetulus griseus
Summary of the method: (§3)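 CHO cells stably expressing OATP1B1*1b or OATP1B3, and wild-type CHO, in DMEM with 10% FBS. Seeded at 1600 cells/well and cultured 24 h. Then 24 h with 5 mM sodium butyrate to induce expression, then graded compound concentrations for 48 h. Viability read by CellTiter-Glo as percent of DMSO control. IC50 from mean ± SEM of at least three independent experiments.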

CHO [17] = assay: Cytotoxicity against CHO cells expressing OATP1B1*1b after 48 hrs by […] CellTiter-Glo assay relative to wild type CHO cells; assay type: functional, Cricetulus griseus; summary of the method: as §3
CHO [18] = assay: Induction of apoptosis in CHO cells expressing OATP1B3 haplotype 1 at 1 uM after 48 hrs using propidium iodide and FITC Annexin V staining by flow cytometry; assay type: functional, Cricetulus griseus
Summary of the method: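 Wild-type and OATP1B3 CHO cells plated at 90 000/well for 24 h, induced 24 h with 5 mM sodium butyrate, then compound 48 h (DMSO control). Medium and trypsinized cells pooled, spun 5 min at 300g, PBS-washed. Stained 20 min in the dark with FITC Annexin V and 4 μg/mL propidium iodide, then flow cytometry. Two independent experiments, values averaged.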

CHO [19] = assay: Activation of OATP1B3 haplotype 1 (unknown origin) expressed in CHO cells assessed as increase of [3H]estradiol 17beta-glucuronide at 50 uM after 20 seconds relative to control; assay type: cell-based; conditions: Homo sapiens; summary of the method: as §2

T1 sequence (P02768 whole entry): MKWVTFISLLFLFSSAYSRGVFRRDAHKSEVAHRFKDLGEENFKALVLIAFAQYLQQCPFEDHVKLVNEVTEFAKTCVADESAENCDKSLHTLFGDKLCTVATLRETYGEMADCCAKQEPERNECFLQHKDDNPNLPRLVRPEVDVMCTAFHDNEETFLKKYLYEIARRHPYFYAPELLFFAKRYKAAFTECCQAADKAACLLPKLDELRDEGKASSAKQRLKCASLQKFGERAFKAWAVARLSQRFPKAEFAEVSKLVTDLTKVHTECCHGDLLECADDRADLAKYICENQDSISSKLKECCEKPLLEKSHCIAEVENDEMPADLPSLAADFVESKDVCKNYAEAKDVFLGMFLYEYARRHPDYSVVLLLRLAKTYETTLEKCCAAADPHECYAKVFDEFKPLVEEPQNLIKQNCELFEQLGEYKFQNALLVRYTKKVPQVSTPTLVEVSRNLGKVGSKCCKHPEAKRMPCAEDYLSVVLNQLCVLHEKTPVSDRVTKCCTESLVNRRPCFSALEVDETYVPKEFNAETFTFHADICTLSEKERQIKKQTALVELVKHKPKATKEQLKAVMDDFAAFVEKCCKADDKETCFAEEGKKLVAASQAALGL

SMILES | Activity (CHO [1]) | inhibition (CHO [3]) | inhibition (CHO [4]) | IC50 (CHO [5]) [µM] | inhibition (CHO [6]) | inhibition (CHO [8]) | inhibition (CHO [9]) | IC50 (CHO [10]) [µM] | inhibition (CHO [11]) | Activity (CHO [10]) | also measured
O=C(Oc1c(-c2ccc(O)c(O)c2)oc2cc(O)cc(O)c2c1=O)c1cc(O)c(O)c(O)c1 | Non-toxic | Active | Active | 3.8 | Active | Active | Active | 3.5 | Active |  | Activity (CHO [2]): inactive; Activity (CHO [7]): 32%
Nc1cc(C(=O)Oc2c(-c3ccc(O)c(O)c3)oc3cc(O)cc(O)c3c2=O)ccc1O | Non-toxic |  |  |  |  |  |  |  |  | inactive | Activity (CHO [12]): Active; Activity (CHO [5]): inactive
Nc1ccc(C(=O)Oc2c(-c3ccc(O)c(O)c3)oc3cc(O)cc(O)c3c2=O)cc1O | Non-toxic | Active | Active | 4.1 | Active | Active | Active |  | Active | inactive | Activity (CHO [2]): inactive; Activity (CHO [7]): 70%
O=C(O[C@@H]1Cc2c(O)cc(O)cc2O[C@@H]1c1cc(O)c(O)c(O)c1)c1cc(O)c(O)c(O)c1 [EPIGALOCATECHIN GALLATE] |  |  |  | 3.2 |  |  |  | 7.7 |  |  | IC50 (CHO [1]): 271 µM; concentration (Plasma): 11.3 µM; Activity (Albumin [13]): 99%; Activity (Albumin [14]): 85%; Activity (CHO [15]): Active; fold change (FC) (CHO [16]): 85; fold change (FC) (CHO [17]): 35; Activity (CHO [18]): 15%
CCCOc1cc(O)cc2oc(-c3ccc(O)c(O)c3)c(O)c(=O)c12 |  |  | Active | 11.8 | Active | Active | Active | 42.6 |  |  | fold change (FC) (CHO [19]): 3; IC50 (CHO [1]): 111 µM
O=C(Oc1cc(-c2oc3cc(O)cc(O)c3c(=O)c2O)ccc1O)c1cc(O)c(O)c(O)c1 | Non-toxic | Active | Active | 6.8 | Active | Active | Active | 7.9 | Active |  | 
NCCCOc1cc(-c2oc3cc(O)cc(O)c3c(=O)c2O)ccc1O | Non-toxic | Active | Active |  |  |  |  |  | Active | inactive | Activity (CHO [5]): inactive
